According to ChEMBL document CHEMBL2062417, “Biotinylated quercetin as an intrinsic photoaffinity proteomics probe for the identification of quercetin target proteins” (Bioorg Med Chem, 2011):
pIC50: −log10 of the molar value. Active and inactive are the calls of the source. The calls are words filed in the database; no cut-off is given here.

Legend:
[1] = target: Calcium/calmodulin-dependent protein kinase type II subunit beta (Homo sapiens, UniProt Q13554); assay: Inhibition of CAMK2 using autocamtide-2 as substrate after 30 mins by PKLight assay
Jurkat = assay: Inhibition of heat shock-induced HSP70 expression in human Jurkat cells at 145 uM treated 2 hrs before beat shock challenge measured after 8 hrs by Western blotting; type: functional, cell-based
Outline: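 Jurkat cells (low basal HSP70) got 145 μM compound or DMSO vehicle for 2 h, then a 30 min 43 °C heat shock and 8 h recovery at 37 °C. HSP70 and actin were read by Western blot. Controls were unheated cells and heated cells with no additive.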

Sequence of Calcium/calmodulin-dependent protein kinase type II subunit beta (Q13554 whole entry): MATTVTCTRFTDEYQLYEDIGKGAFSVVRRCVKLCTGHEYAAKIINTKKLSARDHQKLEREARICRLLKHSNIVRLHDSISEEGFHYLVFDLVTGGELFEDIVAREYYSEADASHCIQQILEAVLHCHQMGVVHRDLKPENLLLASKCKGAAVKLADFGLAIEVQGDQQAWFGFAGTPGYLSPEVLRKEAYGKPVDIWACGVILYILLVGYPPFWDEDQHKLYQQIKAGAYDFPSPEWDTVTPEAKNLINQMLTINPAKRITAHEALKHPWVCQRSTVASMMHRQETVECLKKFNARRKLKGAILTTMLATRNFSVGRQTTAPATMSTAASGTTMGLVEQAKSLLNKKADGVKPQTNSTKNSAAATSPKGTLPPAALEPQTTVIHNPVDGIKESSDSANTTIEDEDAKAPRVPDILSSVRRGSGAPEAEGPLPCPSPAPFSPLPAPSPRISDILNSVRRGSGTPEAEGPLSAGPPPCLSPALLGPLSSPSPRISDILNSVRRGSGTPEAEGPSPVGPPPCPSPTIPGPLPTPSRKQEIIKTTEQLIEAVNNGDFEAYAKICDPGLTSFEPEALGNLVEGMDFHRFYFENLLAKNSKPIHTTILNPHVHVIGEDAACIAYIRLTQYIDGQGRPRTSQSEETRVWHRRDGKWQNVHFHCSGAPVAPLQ

For `O=c1c(O)c(-c2ccc(O)c(O)c2)oc2cc(O)cc(O)c12` [QUERCETIN], the pIC50 [1] was 5.52 and the inhibition (Jurkat) was “Active”.
